An excerpt weighted towards active compounds, which were near 2.6% of everything screened.
PRMT1 FP inh: inhibitors of human PRMT1 | Q99873 | hit rate 1.3% among 370,000 | recombinant PRMT1, activity-based probe fluorescence polarization | inhibition, % at 2.79 µM;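 active = inhibition above about 21% made by adding two undisclosed values, limit read from the data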
GSTO1 inh: GSTO1 inhibition, counter-screen for RBBP9 inhibitors | P78417 | inhibition, % at 5.96 µM | recombinant GSTO1, activity-based probe fluorescence polarization | hit rate 1.1% among 300,000;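 active = inhibition above the campaign mean inhibition plus 3 SD, cut at about 35% in these data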;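 also: 0% = GSTO1-1 with DMSO and 100% = wells lacking GSTO1-1 enzyme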
Apaf-1 inh: human Apaf-1 inhibition. O14727. reconstituted apoptosome caspase-3 activity, DEVD-Rh110 fluorescence. inhibition, % at 20 µM. hit rate 0.71% among 330,000; active = inhibition of at least 40% at 20 µM;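 also: plate controls were DMSO wells for no effect and DEVD-CHO caspase inhibitor wells for full effect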
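Assay system – apoptosome proteins · Medium – Hepes buffer, pH 7.5 · Also added – cytochrome c with DEVD-Rh110 · Timing – 30 min compound preincubation, 50 min activation, room temperature · Detection – Rh110 fluorescence, excitation 480 nm, emission 540 nm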
TDP2 absorb: TDP2 (human) inhibition, absorbance primary screen. O95551. recombinant TDP2, T5PNP hydrolysis, p-nitrophenol absorbance 415 nm. inhibition, % at 12.8 µM. hit rate 0.34% among 370,000. AID 720702;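 active = inhibition above the mean of all tested compounds plus 3 SD, set per campaign, cut at about 25% in these data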;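 also: 0% = DMSO with enzyme and 100% = buffer with substrate but no TDP2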
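Test system: Human TDP2 enzyme | Reagent: 5 mM T5PNP | Compound dosing: 12.8 µM single point, 1% DMSO | Incubation: Enzyme reaction with compound for 2 h at 37 °C | Technique: p-Nitrophenol epi absorbance | Read-out: % inhibition relative to enzyme-containing and enzyme-free wells | Benchmarks: High control without enzyme, low control DMSO plus TDP2 | Replicates: Singlicate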
PAD4 inh: blocks human protein arginine deiminase 4 | hit rate 0.41% among 330,000 | inhibition, % at 6.36 µM | recombinant PAD4, RCA probe fluorescence polarization | AID 485272;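 active = percent inhibition above a cutoff equal to the mean of all tested compounds plus 3 SD, cut at about 15% in these data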;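 also: 0% = PAD4 with RCA probe and DMSO and 100% = probe without PAD4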
PRMT1 confirm: PRMT1 (human) inhibition, FP confirmation. shares compounds with PRMT1 FP inh. recombinant His-PRMT1, activity-based probe fluorescence polarization. inhibition, % at 2.79 µM. hit rate 42% among 3,300. AID 687036;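 active = mean inhibition across replicates above the hit cutoff derived for the earlier primary screen, cut at about 22% in these data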
Numbers without * were called inactive.

Screening O=C(O)c1ccccc1SC1CC(=O)N(c2ccccc2)C1=O (centres undefined) returned PRMT1 FP inh 66*, GSTO1 inh 12, Apaf-1 inh -8, TDP2 absorb 13, PAD4 inh 6 and PRMT1 confirm 23*.
Screening COc1cc(CNc2ccc3[nH]c(=O)[nH]c3c2)cc(Br)c1OCC(=O)NC(C)(C)C returned PRMT1 FP inh 25*, GSTO1 inh -1, Apaf-1 inh 17, TDP2 absorb -7, PAD4 inh -6 and PRMT1 confirm 12.
Screening CCCCNC(=O)c1nc(C2CCNCC2)oc1-c1cccc(C(F)(F)F)c1 returned PRMT1 FP inh -4 and TDP2 absorb -12.
Screening Nc1ccc2nc3c(=O)n(C4CCCCC4)c(=O)[nH]c3nc2c1 returned PRMT1 FP inh 145*, GSTO1 inh 2, Apaf-1 inh -19, TDP2 absorb -19, PAD4 inh 11 and PRMT1 confirm 132*.
`CC(C)C(=O)N(c1ccc2oc(=O)sc2c1)S(=O)(=O)c1cccs1` gave PRMT1 FP inh 53*, GSTO1 inh 17, Apaf-1 inh -2, TDP2 absorb -4, PAD4 inh 15 and PRMT1 confirm 8.
Screening CC(=O)Oc1cccc(N2C(=O)C3C4C=CC(C4=C(C)C)C3C2=O)c1 (centres undefined) returned PRMT1 FP inh 64*, GSTO1 inh -2, Apaf-1 inh 13, TDP2 absorb 0, PAD4 inh 0 and PRMT1 confirm 14.
Cc1cc(=S)nc(-c2ccccn2)[nH]1 was read as PRMT1 FP inh 33*, GSTO1 inh 5, Apaf-1 inh -16, TDP2 absorb -16, PAD4 inh 3 and PRMT1 confirm 12.
`O=C(Nc1nncs1)c1cc(-c2ccco2)nc2ccccc12` gave PRMT1 FP inh 36*, Apaf-1 inh 2, TDP2 absorb 7, PAD4 inh -6 and PRMT1 confirm 9.
`COc1ccc(S(=O)(=O)NN(C)C(=O)c2nn(-c3ccccc3)ccc2=O)cc1` gave PRMT1 FP inh 2, GSTO1 inh -2, Apaf-1 inh 13, TDP2 absorb 4 and PAD4 inh -2.
For CCCCn1c(N)c(N(CC)C(=O)CSc2nnnn2-c2cc(C)ccc2C)c(=O)[nH]c1=O the results were PRMT1 FP inh -2, GSTO1 inh 4, Apaf-1 inh 4, TDP2 absorb -4 and PAD4 inh 0.
O=C(N/N=C/c1ccc([N+](=O)[O-])o1)c1ccncc1 was read as PRMT1 FP inh 3, GSTO1 inh 22, Apaf-1 inh 15, TDP2 absorb 2 and PAD4 inh -8.
`CCN(c1ccccc1)S(=O)(=O)c1ccc(Cl)c(NC(=O)COC(=O)c2ccc(O)cc2)c1` gave PRMT1 FP inh 2, GSTO1 inh -2, Apaf-1 inh 3, TDP2 absorb -2 and PAD4 inh 5.
COc1ccccc1CNC(=O)C[C@H]1CC[C@H]2[C@H](COc3ccc(NS(=O)(=O)c4ccc(C)cc4)cc3C(=O)N2C)O1 was read as PRMT1 FP inh -2 and TDP2 absorb 7.
Screening O=C(C1CCN(C2CC(=O)N(c3cccc(Cl)c3)C2=O)CC1)N1CCCC1 (centres undefined) returned PRMT1 FP inh 30*, GSTO1 inh -1, Apaf-1 inh 4, TDP2 absorb 2, PAD4 inh -5 and PRMT1 confirm 4.
`COc1ccc(C2=Nn3c([n+](C)c4ccccc43)SC2)cc1` gave PRMT1 FP inh 14, GSTO1 inh -4, Apaf-1 inh 11, TDP2 absorb 4 and PAD4 inh 11.
`ClC(Cl)(c1nnnn1-c1ccccc1)c1nnnn1-c1ccccc1` gave PRMT1 FP inh 90*, GSTO1 inh 10, TDP2 absorb -11, PAD4 inh 2 and PRMT1 confirm 91*.
For CCCCCCCCN1C(=O)[C@@H](CC(=O)NCCCN2CCCC2=O)C[C@@]2(C(=O)OC)C1=C[C@H](COCc1ccccc1)O[C@@H]2C the results were PRMT1 FP inh 2 and TDP2 absorb -10.
`CCOc1cccc(=O)c2c(C)n(-c3ccc(C(=O)O)cc3)c(C)c12` gave PRMT1 FP inh 37*, GSTO1 inh 24, Apaf-1 inh 8, TDP2 absorb 13, PAD4 inh 7 and PRMT1 confirm 12.
`COCc1cc(N2CCN(C(=O)OC(C)(C)C)C[C@@H]2C)ccc1N1CCS(=O)(=O)CC1` gave PRMT1 FP inh -4 and TDP2 absorb 2.
`CC(C)n1nnnc1C1(C)Cn2nccc2C(=O)N1Cc1cccc(C(F)(F)F)c1` (centres undefined) gave PRMT1 FP inh 1 and TDP2 absorb -2.
For Cc1ccc(S(=O)(=O)N2C(c3ccccc3)CC(=O)C3CN(S(=O)(=O)c4ccc(Cl)cc4)C(c4ccccc4)CC32)cc1 (centres undefined) the results were PRMT1 FP inh 7 and TDP2 absorb -6.
`CC(=O)C(=Nc1ccc(Cl)cc1Cl)NNc1cccc(Cl)c1` gave PRMT1 FP inh 61*, GSTO1 inh 15, Apaf-1 inh 15, TDP2 absorb -4, PAD4 inh 2 and PRMT1 confirm -5.
Screening COc1ccc(Cn2ccc3ccc(-c4ccc5ccn(C(=O)c6ccccc6OC)c5c4)cc32)cc1 returned PRMT1 FP inh -2 and TDP2 absorb -7.
For CCc1sc(C(C2C(=O)CC(C)(C)CC2=O)C2C(=O)CC(C)(C)CC2=O)cc1[N+](=O)[O-] the results were PRMT1 FP inh 48*, GSTO1 inh 9, Apaf-1 inh 2, TDP2 absorb 17, PAD4 inh -1 and PRMT1 confirm 50*.
`Nc1c(C(=O)N/N=C/c2cccnc2)oc2nc(-c3ccco3)cc(-c3ccco3)c12` gave PRMT1 FP inh 46*, GSTO1 inh 9, Apaf-1 inh -12, TDP2 absorb 4, PAD4 inh -3 and PRMT1 confirm 3.
For CC/C(=C/c1sc2ccc(C)cc2[n+]1CCCS(=O)(=O)[O-])SC the results were PRMT1 FP inh 39*, GSTO1 inh 1, Apaf-1 inh 4, TDP2 absorb 7, PAD4 inh 4 and PRMT1 confirm 23*.
For CCOc1cccc(C2C(C(=O)c3ccc(C)o3)=C(O)C(=O)N2c2nccs2)c1 (centres undefined) the results were PRMT1 FP inh 65*, GSTO1 inh -6, Apaf-1 inh 12, TDP2 absorb -5, PAD4 inh -26 and PRMT1 confirm 38*.
CCc1nnc(NC(=O)c2cc(-c3ccco3)nc3ccccc23)s1 was read as PRMT1 FP inh 26*, GSTO1 inh 11, Apaf-1 inh 18, TDP2 absorb -3, PAD4 inh -2 and PRMT1 confirm 12.

Screening data as filed in PubChem BioAssay.
